Experimental data: ChEMBL document CHEMBL3352171, “Synthesis and biological evaluation of andrographolide analogues as anti-cancer agents” (Eur J Med Chem, 2014)

Assay: Induction of glutathione reactivity in pH 7.4 PBS buffer assessed as compound formation at 10 mM Andrographolide-14a-O iodoacetate and 10 mM GSH at 50 degC incubated for 8 hrs under argon atmosphere by reverse phase HPLC method
Assay type: physicochemical
Settings: pH 7.4, 8 h, 10000 µM
Outline: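 Ethanolic compound and GSH added to PBS, final 10 mM each with buffer at 2 mM, heated at 50 °C for 8 h.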

- Drug metabolism: metabolite_detected
SMILES: C=C1CC[C@@H]2[C@](C)(CO)[C@H](O)CC[C@@]2(C)[C@@H]1CC(SC[C@H](NC(=O)CC[C@H](N)C(=O)O)C(=O)NCC(=O)O)C1=CCOC1=O (single isomer, unassigned; diastereomer 1)
